Here are results for 18 molecules from ChEMBL document CHEMBL2203175, “Discovery and optimization of sulfonyl acrylonitriles as selective, covalent inhibitors of protein phosphatase methylesterase-1” (J Med Chem, 2011).

In assay [1] the target is T1, Protein phosphatase methylesterase 1 (Mus musculus) (UniProt Q8BVQ5).
T1 sequence (whole entry): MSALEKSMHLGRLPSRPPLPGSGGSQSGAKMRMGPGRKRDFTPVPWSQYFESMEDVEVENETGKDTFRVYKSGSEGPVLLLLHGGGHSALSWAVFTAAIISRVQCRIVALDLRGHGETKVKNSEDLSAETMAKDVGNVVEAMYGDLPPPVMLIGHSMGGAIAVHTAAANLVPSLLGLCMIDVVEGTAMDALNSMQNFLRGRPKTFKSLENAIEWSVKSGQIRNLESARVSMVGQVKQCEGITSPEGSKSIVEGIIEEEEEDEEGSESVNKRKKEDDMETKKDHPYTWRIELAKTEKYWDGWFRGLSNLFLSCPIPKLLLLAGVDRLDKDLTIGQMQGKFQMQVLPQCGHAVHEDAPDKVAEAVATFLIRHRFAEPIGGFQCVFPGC
As to the kind of experiment: Inhibition of PME1 binding to FP-rhodamine in mouse brain soluble proteome at 20 uM after 30 mins by […] activity-based protein profiling assay relative to control. The format is tissue-based.

Assay [2] concerns the target Acylamino-acid-releasing enzyme (Mus musculus) (UniProt Q8R146). As to the kind of experiment: Inhibition of acyl peptide hydrolase binding to FP-rhodamine in mouse brain soluble proteome at 50 uM after 30 mins by […] activity-based protein profiling assay relative to control. The format is tissue-based.
The target of assay [3] is T2, Protein phosphatase methylesterase 1 (Mus musculus, UniProt Q8BVQ5).
T2 sequence (Q8BVQ5 whole entry): T1 sequence (whole entry)
As to the kind of experiment: Inhibition of PME1 binding to FP-rhodamine in mouse brain soluble proteome after 45 mins by gel-based competitive activity-based protein profiling assay.

The target in assay [4] is T3, Protein phosphatase methylesterase 1 (Homo sapiens) (UniProt Q9Y570).
T3 sequence (whole entry): T1 sequence (whole entry) with T42S, G114S, S123P, V150I, A167S, A168S, V268I, N269S
As to the kind of experiment: Inhibition of PME1 expressed in untransfected HEK293T cells assessed as reduction in demethylated PP2A level at 500 nM after 1 hr by Western blot analysis. The format is cell-based. Particulars: HEK-293T. In a few lines: (§1)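 HEK 293T cells, either stably overexpressing PME-1 or untransfected, treated in medium for 1 h at 37 °C. Total cell extract (2 mg/mL) run on reducing SDS-PAGE (10%) and blotted with demethylated-specific (4b7), methylated-specific (2A10) and total PP2A antibodies, imaged by infrared fluorescence. Mean ± SEM, n = 3, compared against DMSO-treated cells.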

In assay [5] the target is Acylamino-acid-releasing enzyme (Homo sapiens) (UniProt P13798). As to the kind of experiment: Inhibition of acyl peptide hydrolase binding to FP-rhodamine in human HEK293T cells at 0.5 to 50 uM after 30 mins by […] activity-based protein profiling assay. Particulars: HEK-293T. (In general: Fluorescence polarisation rises when a labelled molecule tumbles more slowly, as on binding a larger partner.)

Assay [6] addresses T3, Protein phosphatase methylesterase 1 (Homo sapiens). As to the kind of experiment: Inhibition of PME1-based PP2A […] in human HEK293T cells at 50 uM after 3 hrs by Western blot analysis. The format is cell-based. Particulars: HEK-293T. On the technique in general: A western blot detects proteins with antibodies after separation by electrophoresis.
Assay [7] has as its target Protein phosphatase methylesterase 1 (Homo sapiens, UniProt Q9Y570). As to the kind of experiment: Inhibition of PME1 binding to FP-rhodamine in human MDA-MB-231 cells after 45 mins by gel-based competitive activity-based protein profiling assay.
In assay [8] the target is Prolyl endopeptidase (Mus musculus) (UniProt Q9QUR6). As to the kind of experiment: Inhibition of prolyl endopeptidase binding to FP-rhodamine in mouse brain soluble proteome at 50 uM after 30 mins by […] activity-based protein profiling assay relative to control. The format is tissue-based.
Assay [9] has as its target T3, Protein phosphatase methylesterase 1 (Homo sapiens). As to the kind of experiment: Inhibition of PME1 overexpressed in HEK293T cells assessed as increase in methylated PP2A level at 20 uM after 1 hr by Western blot analysis. The format is cell-based. Conditions: HEK-293T. In a few lines: as §1
Assay [10] shares this target. As to the kind of experiment: Inhibition of PME1 overexpressed in HEK293T cells assessed as reduction in demethylated PP2A level at 20 uM after 1 hr by Western blot analysis relative to control. The format is cell-based. Particulars: HEK-293T. In a few lines: as §1

Numbering of substitutions follows the chain as printed. Activity calls are given as the source filed them. No cut-off for these calls is given here.

Usually inhibition stands for the share of the control response that was lost under treatment. As a reminder, the IC50 is the midpoint of a concentration-inhibition curve.

Sequence of Prolyl endopeptidase (Mus musculus) (Q9QUR6 whole entry, looked up): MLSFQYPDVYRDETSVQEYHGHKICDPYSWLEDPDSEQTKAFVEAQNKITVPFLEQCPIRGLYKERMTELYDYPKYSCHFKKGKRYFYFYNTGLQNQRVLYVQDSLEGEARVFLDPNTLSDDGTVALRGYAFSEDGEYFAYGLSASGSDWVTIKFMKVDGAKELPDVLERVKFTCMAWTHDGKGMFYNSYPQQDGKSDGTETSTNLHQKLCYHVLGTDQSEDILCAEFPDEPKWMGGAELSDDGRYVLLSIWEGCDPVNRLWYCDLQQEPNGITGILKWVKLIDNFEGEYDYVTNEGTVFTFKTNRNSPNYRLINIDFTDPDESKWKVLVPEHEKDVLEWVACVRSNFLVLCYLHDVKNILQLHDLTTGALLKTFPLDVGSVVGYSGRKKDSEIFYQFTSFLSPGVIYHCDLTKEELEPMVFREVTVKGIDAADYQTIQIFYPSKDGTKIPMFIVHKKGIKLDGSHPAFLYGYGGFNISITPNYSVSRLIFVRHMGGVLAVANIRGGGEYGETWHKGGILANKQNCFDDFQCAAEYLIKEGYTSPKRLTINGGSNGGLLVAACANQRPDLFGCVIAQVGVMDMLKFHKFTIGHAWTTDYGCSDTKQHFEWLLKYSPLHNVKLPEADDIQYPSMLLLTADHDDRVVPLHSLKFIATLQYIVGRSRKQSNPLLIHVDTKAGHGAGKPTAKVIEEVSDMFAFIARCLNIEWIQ
Sequence of Acylamino-acid-releasing enzyme (Mus musculus) (Q8R146 whole entry): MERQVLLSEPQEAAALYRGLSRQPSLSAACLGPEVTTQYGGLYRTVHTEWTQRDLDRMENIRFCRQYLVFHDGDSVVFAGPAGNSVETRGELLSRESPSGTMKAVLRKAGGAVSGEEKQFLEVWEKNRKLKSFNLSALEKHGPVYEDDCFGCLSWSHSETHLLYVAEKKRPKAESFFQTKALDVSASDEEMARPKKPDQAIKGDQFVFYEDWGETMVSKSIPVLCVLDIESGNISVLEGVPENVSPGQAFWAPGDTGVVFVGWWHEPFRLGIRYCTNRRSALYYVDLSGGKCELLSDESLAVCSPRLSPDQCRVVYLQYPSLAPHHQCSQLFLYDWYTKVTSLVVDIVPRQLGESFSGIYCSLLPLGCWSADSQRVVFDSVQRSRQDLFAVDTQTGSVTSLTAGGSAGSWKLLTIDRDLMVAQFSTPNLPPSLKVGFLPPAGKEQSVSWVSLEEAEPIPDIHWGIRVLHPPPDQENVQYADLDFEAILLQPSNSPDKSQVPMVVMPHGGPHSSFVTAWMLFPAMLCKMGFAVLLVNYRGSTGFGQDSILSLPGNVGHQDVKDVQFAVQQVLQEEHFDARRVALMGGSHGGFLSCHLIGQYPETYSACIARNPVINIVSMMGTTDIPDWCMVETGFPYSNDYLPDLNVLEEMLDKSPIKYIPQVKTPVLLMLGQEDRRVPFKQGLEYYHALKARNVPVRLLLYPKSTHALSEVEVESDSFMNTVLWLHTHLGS
Sequence of Acylamino-acid-releasing enzyme (Homo sapiens) (P13798 whole entry): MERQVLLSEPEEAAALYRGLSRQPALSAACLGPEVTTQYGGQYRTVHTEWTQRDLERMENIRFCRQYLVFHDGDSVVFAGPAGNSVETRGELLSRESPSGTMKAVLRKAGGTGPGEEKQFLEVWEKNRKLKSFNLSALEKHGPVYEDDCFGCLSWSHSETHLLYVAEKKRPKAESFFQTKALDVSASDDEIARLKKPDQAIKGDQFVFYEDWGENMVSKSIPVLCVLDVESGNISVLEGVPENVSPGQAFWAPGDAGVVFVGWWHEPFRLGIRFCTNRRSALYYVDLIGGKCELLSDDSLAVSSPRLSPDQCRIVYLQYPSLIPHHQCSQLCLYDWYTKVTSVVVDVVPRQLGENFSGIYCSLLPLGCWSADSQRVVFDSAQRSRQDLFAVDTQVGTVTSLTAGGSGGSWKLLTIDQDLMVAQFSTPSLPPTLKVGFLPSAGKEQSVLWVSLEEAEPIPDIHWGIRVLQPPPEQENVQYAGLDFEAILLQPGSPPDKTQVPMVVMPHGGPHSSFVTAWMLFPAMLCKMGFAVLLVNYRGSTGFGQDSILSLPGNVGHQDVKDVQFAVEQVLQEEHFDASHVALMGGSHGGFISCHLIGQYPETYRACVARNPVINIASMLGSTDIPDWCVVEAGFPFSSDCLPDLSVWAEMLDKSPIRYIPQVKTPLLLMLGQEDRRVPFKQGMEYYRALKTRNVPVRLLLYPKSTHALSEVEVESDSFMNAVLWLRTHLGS
Sequence of Protein phosphatase methylesterase 1 (Homo sapiens, UniProt Q9Y570) (Q9Y570 whole entry): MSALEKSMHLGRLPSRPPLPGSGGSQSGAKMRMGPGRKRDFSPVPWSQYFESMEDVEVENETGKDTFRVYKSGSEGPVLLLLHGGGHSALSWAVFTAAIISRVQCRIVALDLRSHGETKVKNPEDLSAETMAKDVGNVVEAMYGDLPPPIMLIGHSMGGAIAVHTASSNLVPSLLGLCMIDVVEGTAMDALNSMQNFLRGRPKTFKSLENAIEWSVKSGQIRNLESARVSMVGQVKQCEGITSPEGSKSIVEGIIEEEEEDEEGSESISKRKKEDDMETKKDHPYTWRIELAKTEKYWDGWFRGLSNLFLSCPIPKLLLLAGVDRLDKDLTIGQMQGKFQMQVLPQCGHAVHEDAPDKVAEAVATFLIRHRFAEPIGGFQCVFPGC

Turning to `CS(=O)(=O)/C(=C/c1cccn1S(=O)(=O)c1ccccc1)CN`, the inhibition in assay [1] is 0%. `CS(=O)(=O)/C(C#N)=C/c1cccn1S(=O)(=O)c1ccc(Cl)cc1`: the inhibition in assay [2] was more than 50%.

Turning to `CS(=O)(=O)C(C#N)Cc1cccn1S(=O)(=O)c1ccccc1` (stereo unspecified), the inhibition in [1] came to 0%. In turn, `CC(C)(C)S(=O)(=O)/C(C#N)=C/c1cccn1S(=O)(=O)c1ccccc1` came in with an IC50 in assay [3] of 6.8 µM. `COC(=O)N1C(=O)[C@](c2ccccc2)(C2CCCC2)N1C(=O)OC`: the inhibition result in [4] was “Active”. With `CS(=O)(=O)/C(C#N)=C/c1cccn1S(=O)(=O)c1ccccc1`, the inhibition result in assay [5] and in assay [6] was “Active” in each case. Further, the results for the inhibition in assay [1] and in assay [2] were 90% and more than 50%, respectively. Moreover, the IC50 in assay [7] is 10.8 µM. In the case of `CS(=O)(=O)/C(C#N)=C/c1cccn1S(=O)(=O)c1ccc(C#N)cc1`, the 50% inhibitory concentration (IC50) in assay [3] stood at 4 µM. In assay [8], the inhibition was more than 50%.

As for `N#C/C(=C\c1cccn1S(=O)(=O)c1cccc(C#N)c1)S(=O)(=O)c1ccc(F)cc1`, in assay [9], the inhibition result was “Active”. The same molecule returned an IC50 in assay [3] of 0.64 µM. Also, in assay [10], the inhibition is 80%.

The molecule `N#CC(C#N)=Cc1cccn1S(=O)(=O)c1ccccc1` registered an inhibition in assay [1] of 50%. For `CS(=O)(=O)C(=Cc1cccn1S(=O)(=O)c1ccccc1)S(C)(=O)=O`, the results for the inhibition in assay [1] and in assay [8] were 0% and more than 50%, respectively. In assay [3], `CS(=O)(=O)/C(C#N)=C/c1cccn1S(=O)(=O)c1cccc(C#N)c1` registered an IC50 of 2.5 µM. This lies in the single-digit micromolar range.

Regarding `CS(=O)(=O)/C(C#N)=C/c1ccccc1`, in [1], the inhibition was determined as 0%. For the molecule `N#C/C(=C\c1cccn1S(=O)(=O)c1ccccc1)S(=O)(=O)c1ccccc1`, the IC50 in [3] is more than 20 µM. In the case of `CS(=O)(=O)/C(C#N)=C/c1ccc([N+](=O)[O-])cc1`, the inhibition in assay [1] turned out to be 0%.

Take `CC(C)(C)S(=O)(=O)/C(C#N)=C/c1cccn1S(=O)(=O)c1cccc(C#N)c1`: in [3], the IC50 was 3.4 µM.

`CS(=O)(=O)/C(C#N)=C/c1ccc[nH]1` came in with an inhibition in [1] of 0%. In the case of `CS(=O)(=O)/C(C#N)=C/c1cccn1S(=O)(=O)c1ccc([N+](=O)[O-])cc1`, the IC50 in assay [3] worked out at 3 µM. Same read-out and setting: to `CS(=O)(=O)/C(C#N)=C/c1cccn1S(=O)(=O)c1c(F)c(F)c(F)c(F)c1F` belongs more than 20 µM.
